Compound activity from PubChem.
Shown are actives, neighbours in structure and some others; about 2.1% of the full set was active somewhere.
NOD2 RIPK2 PPI: NOD2-RIPK2 binding disruptors in cells, primary screen, fluorescence, CHO cells, BLA complementation; inhibition, % at 4.98 µM; AID 624267, 2012; CCF4 ratio; 360,000 tested, 0.38% active; in the data active = inhibition above about 21%
beta cell repl: inducers of MIN6 beta-cell proliferation, primary screen, ATP luminescence, uHTS. AID 2380, 2010. proliferation, % at 10 µM. MIN6 cells proliferation, ATPlite luminescence, 48 h; cells starved in 0.2% serum; 100% = growth in 10% serum. 330,000 tested, 0.29% active;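 active = compounds whose signal lies at least 3.5 SD above the mean of all wells on their plate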
MC4R antagonist: MC4R antagonists of cAMP signaling, primary screen, cell-based, TR-FRET, antagonist arm of biased-ligand search; MC4R-expressing cells, MTII-stimulated cAMP, LANCE TR-FRET; 360,000 tested, 0.48% active; inhibition, % at 6.5 µM; Melanocortin receptor 4 (Homo sapiens), P32245;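 active = inhibition above its plate's cutoff, the mean of tested wells on that plate plus 3 SD, cut at about 29% in these data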
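Material: human MC4R-expressing U2OS cells. Probe or stimulus: Melanotan II challenge. Dosing: 6.5 µM single dose. Times: 30-min compound, 1-h challenge, 1-h detection, room temperature. Technique: TR-FRET with Eu-cAMP and labeled anti-cAMP, 671 nm. Replication: singlicate.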
TLR9-MyD88 block: inhibitors of TLR9-MyD88 association in cells, primary screen, cell-based, CHO, BLA complementation, fluorescence; CCF4 FRET ratio; Toll-like receptor 9 (Homo sapiens) + Myeloid differentiation primary response protein …; 340,000 tested, 0.21% active; inhibition, % at 4.98 µM;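 active = inhibition above the mean over all tested compounds plus 3 SD, cut at about 21% in these data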
MC4R barr agon: MC4R agonists recruiting beta-arrestin, primary screen, cell-based, luminescence, agonist arm of biased-ligand search. Melanocortin receptor 4 (Homo sapiens), P32245. U2OS MC4R beta-arrestin complementation; percent of melanotan II response, DMSO zero. activation, % at 8.9 µM. 360,000 tested, 0.98% active. AID 540308, 2011;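 active = activation above a per-plate cutoff, the mean activation of sample wells on that plate plus 3 SD, cut at about 8% in these data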
TLR4-MyD88 BLA: inhibitors of TLR4-MyD88 association in cells, primary screen, cell-based, HeLa CL3-4, BLA complementation, FRET ratio | inhibition, % at 8.4 µM | HeLa CL3-4 TLR4/MyD88 BLA complementation | 200,000 tested, 0.18% active | Toll-like receptor 4 (Homo sapiens) + Myeloid differentiation primary response protein …; in the data active = inhibition above about 25%
Numbers stand for hits; 0 = inactive; - = no result given.

SMILES	NOD2 RIPK2 PPI	beta cell repl	MC4R antagonist	TLR9-MyD88 block	MC4R barr agon	TLR4-MyD88 BLA
O=C(OCC(=O)N1CCCC1=O)c1cc(Cl)ccc1O	0	0	0	0	0	-
N#Cc1ccc(CSc2ccc(S(=O)(=O)N3CCCCCC3)cn2)cc1	0	0	0	0	0	-
Cc1ccccc1-c1cc(C(=O)O)n(CC2CC(c3cccnc3)=NO2)n1 (centres undefined)	0	0	0	0	0	-
C/C(=N\NC(=O)COc1ccc(C#N)cc1)c1ccccc1OC(F)F	0	6.9	0	0	0	0
Cc1ccc(Cn2c(=O)c3ccccc3n3nc(C)cc23)cc1	0	0	0	0	8.2	0
CCN(CC)C(=O)C1=C(C)N(Cc2ccc(F)cc2)C(=O)C(CC(=O)NCc2ccco2)C1 (centres undefined)	0	-	0	0	0	-
CC1(C)C2CCC(CN=C(N)CSS(=O)(=O)O)C1C2 (centres undefined)	0	-	0	0	0	-
CCC(O)(CC)C(=O)NN(C(=O)CCl)c1ccccc1	0	0	0	0	0	0
CCOc1ccc(C(=O)C(CCC(CN(C)C)C(=O)c2ccc(OCC)cc2)CN(C)C)cc1 (centres undefined)	40	-	0	0	9.5	0
Cc1c(Cc2ccccc2)sc(/N=C/c2c(O)ccc3ccccc23)c1C(N)=O	0	0	0	0	10	0
COc1ccc2c(c1)CC/C(=C/c1ccncc1)C2=O	0	0	0	0	0	0
COCCNc1nc(Oc2cccc(NC(C)=O)c2)c2sc(-c3ccccc3)cc2n1	0	-	0	-	9.1	-
Cc1ccc(-c2cc(C(F)(F)F)nn2-c2ccc(S(N)(=O)=O)cc2)cc1	0	0	0	0	8.5	-
CCOc1ccc2nc(NCCNC(=O)Nc3cccc(C)c3)c(C#N)cc2c1	0	0	0	0	0	0
CCc1cnc(Nc2nc(C(N)Cc3ccc(Cl)cc3)cs2)nc1 (centres undefined)	0	-	0	-	0	-
CC(=O)Nc1ccc(Nc2nc(C(F)(F)F)nc3c2nnn3Cc2ccccc2Cl)cc1	0	0	0	0	8.9	-
CCC(CC)C1C(C#N)=C(N)Oc2n[nH]c(C)c21 (centres undefined)	0	0	0	0	0	0
CC(=O)Oc1ccc(C(c2ccc(OC(C)=O)cc2)c2ccccn2)cc1	0	0	0	0	75.1	0
Cc1cc(C)cc(OCC(=O)Nc2ccc(N3CCCCC3)cc2)c1	0	0	0	0	8.8	-
O=C(CSCc1cccc(Br)c1)N=Nc1c(O)[nH]c2ccccc12	0	0	0	0	0	0
COc1ccc(NC(=O)c2ccco2)cc1NC(=O)c1ccccc1F	0	0	0	0	9.4	-
C#CCOCCOCCOCCNc1nc(N2CCN(C(=O)CCCCCCCCCCNC(=O)[C@H]([C@@H](C)CC)n3cc(CCCCN=C(N)N)nn3)CC2)nc(N2CCN(C(=O)CCCCCCCCCCNC(=O)[C@H](CO)n3cc(CCCCCN)nn3)CC2)n1	31	0	32	35	0	-
C=CC[C@@H](CC(=O)N[C@H](CO)Cc1ccccc1)C(=O)N[C@H](COC(=O)[C@@H](CC=C)CC(=O)OC(C)(C)C)Cc1ccccc1	0	0	0	0	9.8	-
CC(C)(C)C1C/C(=C/c2ccccn2)C(=O)/C(=C/c2ccccn2)C1 (centres undefined)	27	0	0	0	0	0
C#CCSc1nc2sc3c(c2c(=O)n1C)CCC3	0	0	0	0	9.1	-
SMILES	NOD2 RIPK2 PPI	beta cell repl	MC4R antagonist	TLR9-MyD88 block	MC4R barr agon	TLR4-MyD88 BLA
O=C(COc1ccc2ccccc2c1)Nc1cccnc1Cl	0	0	0	0	8.3	-
O=C(Cc1cccc2ccccc12)N/N=C/c1ccc(F)cc1	0	0	0	0	15	0
CC(C)c1cccc(-c2ccc3c(c2)S(=O)(=O)c2cccc(C(=O)NCc4ccccc4)c2C3=O)c1	0	0	0	0	0	-
COC(=O)C1=C(C)NC(C)=C(C(=O)OCC2CCCO2)C1c1cccc(Br)c1 (centres undefined)	0	0	0	0	0	-
COc1ccc(C(C(=O)NC2CCCCC2)N(C(=O)CCl)c2ccc(Cl)cc2)cc1 (centres undefined)	0	0	0	0	13	0
Cc1cccc(OCCNC(=S)NC(=O)c2cncc(Br)c2)c1	0	0	0	0	9.3	-
CN1CCN/C1=C(/C(Cl)=C(Cl)Cl)[N+](=O)[O-]	0	0	35.5	0	0	0
CCC1CCc2c(sc3nc(SCC(=O)NCc4ccco4)n(-c4ccccc4)c(=O)c23)C1 (centres undefined)	0	0	0	0	8.7	0
Cc1ccccc1SCC(=O)OCC(=O)NCCNC(=O)COC(=O)CSc1ccccc1C	0	0	0	0	0	-
COc1ccccc1C(CNC(=O)C(CCSC)NC(=O)c1ccccc1Cl)N1CCCC1 (centres undefined)	0	-	0	0	0	-
O=C(C1CCCN(S(=O)(=O)c2cc(Cl)ccc2Cl)C1)N1CCOCC1 (centres undefined)	0	0	0	0	0	-
CSc1cccc(NC(=O)Nc2nc3c(C)cccc3s2)c1	0	0	0	0	9.1	-
CC(Sc1ccc(Cl)cc1)C(=O)N(C)CC(=O)Nc1ccc(N2CCOCC2)cc1 (centres undefined)	0	0	0	0	0	-
O=C(c1ccco1)N1CCN(C(=O)c2ccccc2OCc2ccc(Cl)cc2)CC1	0	0	0	0	0	-
COc1ccc(NC(=O)CCNS(=O)(=O)c2ccc(Cl)c([N+](=O)[O-])c2)cc1S(N)(=O)=O	0	0	0	0	0	-
CC(C)(C)c1cc(NC(=O)Nc2ccccc2OC(F)(F)F)no1	0	0	0	0	8.7	-
O=Cc1ccc(-c2ccccc2C(=O)O)o1	0	0	0	0	0	0
CCCNC(=O)Nc1nc2ccccc2s1	0	0	0	0	0	-
C=CCn1c(SCC(=O)Nc2ccc(C(=O)O)cc2)nc2sc(C)c(C)c2c1=O	0	0	0	0	0	-
Cc1ccc(C(=O)CN2/C(=C(\O)c3ccccc3)C(=O)c3ccccc3S2(=O)=O)c(C)c1	0	0	0	0	12.4	0
CCN(CC)N=Nc1ccc(S(=O)(=O)Nc2nc(C)cc(C)n2)cc1	0	0	0	0	0	-
CCc1ccc(Nc2nc(N)nc(CSc3nnnn3-c3ccccc3)n2)cc1	0	0	0	0	8.5	0
Cc1cc(C)cc(NC(=O)CSc2nc(CSc3ccc(Cl)cc3)cc(=O)[nH]2)c1	0	0	0	0	8.6	-
O=C(Nc1cnn(Cc2ccc(F)cc2)c1)c1cc(-c2cccs2)on1	0	0	0	0	13	0
O=C(NCCc1ccccc1)c1cccc2c1C(=O)N(C1CCCCC1)C2	0	0	0	0	0	-
CCNC(=O)C1CCCN(C(=O)c2cccc(C#N)c2)CC1 (centres undefined)	0	-	0	-	0	-
